Measurements from ChEMBL document CHEMBL3232894, “Discovery of AMG 925, a FLT3 and CDK4 dual kinase inhibitor with preferential affinity for the activated state of FLT3” (J Med Chem, 2014).
Activity calls are given as the source filed them. The rule behind the calls is not given here.

Key:
[1] = target: Cyclin-dependent kinase 1/cyclin B1 (Homo sapiens, UniProt P06493); assay: Inhibition of CDK1/cyclin B (unknown origin) using histone H1 as substrate after 60 mins by scintillation counting analysis in presence of [r-33P]ATP; assay type: protein-complex assay
[2] = target: Voltage-gated inwardly rectifying potassium channel KCNH2 (Homo sapiens, UniProt Q12809); assay: Binding affinity to human ERG
[3] = target: T1, Receptor-type tyrosine-protein kinase FLT3 (Homo sapiens, UniProt P36888); assay: Inhibition of GST-fused human FLT3 cytoplasmic domain (amino acids 564 to 993) using Ulight-JAK1 as substrate after 1 hr by TR-FRET assay
T1 sequence (P36888 whole entry): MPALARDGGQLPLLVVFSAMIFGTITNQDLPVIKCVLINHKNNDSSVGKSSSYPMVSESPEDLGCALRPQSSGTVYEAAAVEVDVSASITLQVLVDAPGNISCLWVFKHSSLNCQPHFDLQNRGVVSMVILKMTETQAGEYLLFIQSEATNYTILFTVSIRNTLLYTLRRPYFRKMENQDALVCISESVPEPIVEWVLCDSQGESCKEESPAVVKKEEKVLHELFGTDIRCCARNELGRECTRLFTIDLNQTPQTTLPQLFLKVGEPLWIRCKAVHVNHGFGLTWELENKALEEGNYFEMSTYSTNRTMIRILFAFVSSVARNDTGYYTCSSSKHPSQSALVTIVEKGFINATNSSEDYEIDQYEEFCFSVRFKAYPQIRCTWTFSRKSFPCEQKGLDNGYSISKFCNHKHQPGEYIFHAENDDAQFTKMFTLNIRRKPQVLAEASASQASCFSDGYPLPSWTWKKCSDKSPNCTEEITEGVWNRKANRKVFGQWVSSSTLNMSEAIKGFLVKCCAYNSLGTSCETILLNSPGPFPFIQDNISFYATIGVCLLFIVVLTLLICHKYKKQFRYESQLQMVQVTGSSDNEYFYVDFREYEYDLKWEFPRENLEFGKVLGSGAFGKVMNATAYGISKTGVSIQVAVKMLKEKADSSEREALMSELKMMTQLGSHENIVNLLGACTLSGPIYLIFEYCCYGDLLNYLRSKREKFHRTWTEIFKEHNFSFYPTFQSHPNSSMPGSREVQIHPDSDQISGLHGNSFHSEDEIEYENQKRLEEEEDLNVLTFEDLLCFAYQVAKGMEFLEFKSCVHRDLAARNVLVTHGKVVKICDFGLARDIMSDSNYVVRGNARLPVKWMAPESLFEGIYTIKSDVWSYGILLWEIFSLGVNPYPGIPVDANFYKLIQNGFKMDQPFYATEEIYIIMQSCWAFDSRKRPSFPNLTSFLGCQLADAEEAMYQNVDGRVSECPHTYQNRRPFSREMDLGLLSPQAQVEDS

[4] = target: Cyclin-dependent kinase 4/cyclin D1 (Homo sapiens, UniProt P11802); assay: Inhibition of CDK4/cyclin D1 (unknown origin) using Rb as substrate after 60 mins by scintillation counting analysis in presence of [r-33P]ATP; assay type: protein-complex assay
CYP3A4 = CYP3A4 (Homo sapiens, UniProt P08684); assay: Inhibition of CYP3A4 (unknown origin) at 3 uM; assay type: ADME
MOLM-13 = assay: Antiproliferative activity against human MOLM13 cells harboring FLT3 ITD mutant assessed as incorporation of [3H]thymidine into DNA after 72 hrs by beta-plate counting analysis; assay type: functional, cell-based
[5] = Clearance in iv dosed rat; assay type: ADME, organism-based; conditions: in vivo
How it was run: (§1)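 Intravenous and oral (gavage, solution) PK in rat, dog and cynomolgus monkey. The rat vehicle for both routes was water/acetate/tween at pH 4, 96/3/1 (v/v/v). Dog and monkey iv doses used 40% PG aqueous solution at pH 2, and their oral doses used 20% captisol aqueous solution.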

[6] = Antiproliferative activity against Rb-negative human MDA-MB-436 cells assessed as incorporation of [3H]thymidine into DNA after 72 hrs by beta-plate counting analysis; assay type: functional
Cytochrome P450 3A4 = Cytochrome P450 3A4 (Homo sapiens, UniProt P08684); assay: Inhibition of CYP3A4 (unknown origin); assay type: ADME
COLO 205 = assay: Antiproliferative activity against Rb-positive human COLO205 cells assessed as incorporation of [14C]thymidine into DNA after 72 hrs by beta-plate counting analysis
[7] = Oral bioavailability in rat; assay type: ADME, organism-based; conditions: in vivo; how it was run: as §1
[8] = AUC in rat at 2 mg/kg, po; assay type: ADME, organism-based; parameters: dose 2 mg/kg, route oral; conditions: plasma
[9] = Total Cmax in rat at 2 mg/kg, po; assay type: ADME, organism-based; parameters: dose 2 mg/kg, route oral; conditions: in vivo
Mus musculus [10] = assay: Toxicity in po dosed CrTac:NCR-Foxn1nu (NCR) nude mouse xenografted with human MOLM13 cells at dose that causing 100% tumor growth inhibition administered qd for 8 days; assay type: organism-based, MOLM-13; conditions: in vivo, 192 h
How it was run: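 Body weight tracked throughout the 8-day once-daily oral study in NCR nude mice carrying MOLM13 xenografts. Doses were 25, 50, 75 and 150 mg/kg, with a vehicle control.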

Tumour [11] = assay: Decrease in STAT5 phosphorylation at Tyr694 in tumor of CrTac:NCR-Foxn1nu (NCR) nude mouse xenografted with human MOLM13 cells at 150 mg/kg, po after 3 hrs; assay type: functional, organism-based; parameters: dose 150 mg/kg; conditions: Neoplasm, MOLM-13
How it was run: (§2)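 MOLM13 tumor-bearing mice received a single oral dose of 50, 75 or 150 mg/kg. Tumors were harvested at 3, 6 and 24 h, and lysates were assayed for pSTAT5 and pRb. Unbound plasma levels were measured at the same time points. Results are mean ± SEM, n = 3 per group and n = 6 for vehicle.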

Tumour [12] = assay: Decrease in Rb phosphorylation at Ser780 in tumor of po dosed CrTac:NCR-Foxn1nu (NCR) nude mouse xenografted with human MOLM13 cells after 24 hrs; assay type: functional, organism-based; conditions: Neoplasm, MOLM-13; how it was run: as §2
[13] = target: Cyclin-dependent kinase 4 (Homo sapiens, UniProt P11802); assay: Inhibition of CDK4 in human MOLM13 cells assessed as inhibition of Rb phosphorylation at Ser780 after 24 hrs; assay type: cell-based, MOLM-13
[14] = target: Receptor-type tyrosine-protein kinase FLT3 (Homo sapiens, UniProt P36888, ITD); assay: Inhibition of FLT3 ITD mutant in human MOLM13 cells assessed as inhibition of STAT5 phosphorylation at Tyr694 after 24 hrs; assay type: cell-based, MOLM-13
[15] = Drug uptake in CrTac:NCR-Foxn1nu (NCR) nude mouse at 150 mg/kg, po after 3 hrs; assay type: ADME, organism-based; parameters: dose 150 mg/kg, route oral; conditions: in vivo, read-out: Drug uptake
How it was run: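 Total plasma drug concentration in mouse PK studies, taken 3 h after a 150 mg/kg oral dose.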

Mus musculus [16] = assay: Unbound Cmax in CrTac:NCR-Foxn1nu (NCR) nude mouse xenografted with human MOLM13 cells at 150 mg/kg, po; assay type: ADME, organism-based, MOLM-13; parameters: dose 150 mg/kg, route oral; conditions: in vivo
Homo sapiens = organism: Homo sapiens; assay: Selectivity ratio of IC50 for CDK1/cyclin B (unknown origin) to IC50 for CDK4/cyclin D1 (unknown origin)

Chain of Cyclin-dependent kinase 4/cyclin D1 (P11802 whole entry): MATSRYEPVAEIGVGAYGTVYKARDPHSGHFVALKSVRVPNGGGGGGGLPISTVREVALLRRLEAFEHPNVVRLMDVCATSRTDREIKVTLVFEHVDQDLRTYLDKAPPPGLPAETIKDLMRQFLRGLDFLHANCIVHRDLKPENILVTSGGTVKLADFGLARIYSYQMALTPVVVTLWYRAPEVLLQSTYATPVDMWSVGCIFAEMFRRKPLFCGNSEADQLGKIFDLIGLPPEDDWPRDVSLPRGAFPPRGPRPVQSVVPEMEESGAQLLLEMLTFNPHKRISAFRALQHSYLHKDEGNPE
Chain of Cyclin-dependent kinase 4/cyclin D1 (P24385 whole entry, further chain): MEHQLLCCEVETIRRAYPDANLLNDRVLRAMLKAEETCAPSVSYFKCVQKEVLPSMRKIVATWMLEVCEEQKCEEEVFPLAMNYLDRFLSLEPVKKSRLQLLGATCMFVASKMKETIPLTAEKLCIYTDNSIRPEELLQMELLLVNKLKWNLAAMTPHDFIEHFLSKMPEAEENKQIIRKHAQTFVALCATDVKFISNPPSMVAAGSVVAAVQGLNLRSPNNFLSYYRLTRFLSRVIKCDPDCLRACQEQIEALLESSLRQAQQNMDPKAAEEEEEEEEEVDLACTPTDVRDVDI
Chain of Cyclin-dependent kinase 1/cyclin B1 (P06493 whole entry): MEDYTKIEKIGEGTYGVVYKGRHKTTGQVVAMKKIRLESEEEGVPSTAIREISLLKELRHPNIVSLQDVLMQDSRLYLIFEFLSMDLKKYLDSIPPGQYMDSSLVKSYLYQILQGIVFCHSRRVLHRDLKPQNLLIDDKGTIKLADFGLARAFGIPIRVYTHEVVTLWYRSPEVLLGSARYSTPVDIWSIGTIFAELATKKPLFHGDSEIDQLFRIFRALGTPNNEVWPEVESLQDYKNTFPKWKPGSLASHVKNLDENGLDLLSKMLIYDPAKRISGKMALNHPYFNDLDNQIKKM
Chain of Cyclin-dependent kinase 1/cyclin B1 (P14635 whole entry, further chain): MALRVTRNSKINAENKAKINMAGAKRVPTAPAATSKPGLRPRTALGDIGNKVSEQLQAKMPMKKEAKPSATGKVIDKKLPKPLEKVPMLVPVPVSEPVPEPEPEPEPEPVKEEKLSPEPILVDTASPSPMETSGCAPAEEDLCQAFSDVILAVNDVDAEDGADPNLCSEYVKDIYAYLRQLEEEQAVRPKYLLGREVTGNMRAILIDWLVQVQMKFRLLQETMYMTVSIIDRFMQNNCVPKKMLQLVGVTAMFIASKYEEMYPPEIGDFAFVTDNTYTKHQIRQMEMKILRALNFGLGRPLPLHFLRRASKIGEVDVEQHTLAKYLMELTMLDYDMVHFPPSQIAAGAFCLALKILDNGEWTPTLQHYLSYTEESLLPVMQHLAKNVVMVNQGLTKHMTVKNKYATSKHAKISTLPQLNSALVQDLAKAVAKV
Chain of Cyclin-dependent kinase 4 (P11802 whole entry): as the sequence (P11802 whole entry) above
Chain of CYP3A4 (P08684 whole entry): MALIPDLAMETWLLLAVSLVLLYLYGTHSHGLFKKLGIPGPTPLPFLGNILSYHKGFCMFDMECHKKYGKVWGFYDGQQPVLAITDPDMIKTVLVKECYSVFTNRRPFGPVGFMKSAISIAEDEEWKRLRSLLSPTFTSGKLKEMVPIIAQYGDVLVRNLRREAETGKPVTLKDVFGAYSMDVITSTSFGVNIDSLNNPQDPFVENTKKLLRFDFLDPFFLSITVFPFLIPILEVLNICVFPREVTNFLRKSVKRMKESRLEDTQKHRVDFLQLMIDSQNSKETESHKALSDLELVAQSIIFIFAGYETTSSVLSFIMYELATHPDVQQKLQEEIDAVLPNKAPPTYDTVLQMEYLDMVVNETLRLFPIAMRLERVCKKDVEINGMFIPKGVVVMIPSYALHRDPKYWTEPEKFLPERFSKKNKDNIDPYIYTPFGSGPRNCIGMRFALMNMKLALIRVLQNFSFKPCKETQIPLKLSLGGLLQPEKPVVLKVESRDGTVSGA
Chain of Cytochrome P450 3A4 (P08684 whole entry): as above
Chain of Voltage-gated inwardly rectifying potassium channel KCNH2 (Q12809 whole entry, the tested form may be a part): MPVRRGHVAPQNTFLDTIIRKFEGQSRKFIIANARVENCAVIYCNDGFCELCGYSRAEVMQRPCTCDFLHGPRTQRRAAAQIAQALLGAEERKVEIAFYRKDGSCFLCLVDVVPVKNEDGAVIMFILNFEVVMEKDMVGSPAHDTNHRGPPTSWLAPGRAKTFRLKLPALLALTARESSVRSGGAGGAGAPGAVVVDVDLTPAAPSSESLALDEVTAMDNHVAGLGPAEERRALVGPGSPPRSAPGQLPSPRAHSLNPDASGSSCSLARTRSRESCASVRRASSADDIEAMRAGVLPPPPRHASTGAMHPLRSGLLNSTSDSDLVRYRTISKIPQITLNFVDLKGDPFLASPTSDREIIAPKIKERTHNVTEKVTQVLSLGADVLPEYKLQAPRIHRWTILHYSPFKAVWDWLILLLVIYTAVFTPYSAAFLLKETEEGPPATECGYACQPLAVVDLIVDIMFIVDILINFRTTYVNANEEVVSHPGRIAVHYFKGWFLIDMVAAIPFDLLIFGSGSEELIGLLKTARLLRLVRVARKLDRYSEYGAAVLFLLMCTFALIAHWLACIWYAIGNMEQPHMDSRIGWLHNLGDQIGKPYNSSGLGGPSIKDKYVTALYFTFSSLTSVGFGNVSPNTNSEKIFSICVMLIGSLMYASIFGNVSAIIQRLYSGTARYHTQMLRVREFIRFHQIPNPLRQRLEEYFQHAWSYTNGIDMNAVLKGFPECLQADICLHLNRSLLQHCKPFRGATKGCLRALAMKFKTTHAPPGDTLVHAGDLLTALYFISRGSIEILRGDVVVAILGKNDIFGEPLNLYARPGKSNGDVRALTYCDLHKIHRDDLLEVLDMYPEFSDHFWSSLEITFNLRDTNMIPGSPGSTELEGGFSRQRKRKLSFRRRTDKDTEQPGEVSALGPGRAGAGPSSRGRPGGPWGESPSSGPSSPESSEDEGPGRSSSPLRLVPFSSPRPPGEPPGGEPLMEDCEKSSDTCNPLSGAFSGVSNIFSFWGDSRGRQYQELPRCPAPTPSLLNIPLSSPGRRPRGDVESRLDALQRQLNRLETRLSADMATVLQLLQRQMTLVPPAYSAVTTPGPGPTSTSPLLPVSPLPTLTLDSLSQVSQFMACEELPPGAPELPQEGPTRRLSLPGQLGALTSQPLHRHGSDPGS

SMILES | IC50 [1] [nM] | IC50 [3] [nM] | IC50 [4] [nM] | IC50 (MOLM-13) [nM] | clearance [5] [mL/min/kg] | IC50 (COLO 205) [nM] | bioavailability [7] [%] | AUC [8] [µM·h] | Cmax [9] [nM] | IC50 [6] [nM] | Activity (Mus musculus [10]) | further results
Clc1nccc2c3cnc(Nc4ccc(N5CCNCC5)cn4)nc3n(C3CCCC3)c12 | 3300 | 5 | 4 | 9 | 28.3 | 63 |  |  |  | 2100 |  | IC50 [2]: 2000 nM; inhibition at 3 µM (CYP3A4): < 10%; IC50 (Cytochrome P450 3A4): > 10000 nM
CN(C)C1CCN(c2ccc(Nc3ncc4c5ccncc5n([C@H]5CC[C@H](C)CC5)c4n3)nc2F)CC1 | 2680 | 0.6 | 1 | 13 | 20 | 16 | 88 |  |  | 1470 | Toxic | 
COc1nc(Nc2ncc3c4ccncc4n([C@H]4CC[C@H](C)CC4)c3n2)ccc1N1CCC(N(C)C)CC1 | 790 | 0.2 | 3 | 2 | 9.17 | 54 | 62 |  |  | 1120 | Toxic | 

Further lines, with some results ahead:

IC50 [1] [nM] | IC50 [3] [nM] | IC50 [4] [nM] | IC50 (MOLM-13) [nM] | clearance [5] [mL/min/kg] | IC50 (COLO 205) [nM] | bioavailability [7] [%] | AUC [8] [µM·h] | Cmax [9] [nM] | SMILES | IC50 [6] [nM] | Activity (Mus musculus [10]) | further results
1540 |  |  | 4 | 10 | 9 | 46 | 3.24 | 280 | C[C@@H](O)CN(C)C1CCN(c2ccc(Nc3ncc4c5ccncc5n([C@H]5CC[C@H](C)CC5)c4n3)nn2)CC1 | 910 |  | 
2200 | 4 | 2 | 9 | 10.2 | 11 | 28 | 1.57 | 130 | CN(C)C1CCN(c2ccc(Nc3ncc4c5ccncc5n([C@H]5CC[C@H](C)CC5)c4n3)nn2)CC1 | 2150 |  | inhibition (Tumour [11]): inactive; inhibition (Tumour [12]): Dose-dependent effect; IC50 [13]: 23 nM; IC50 [14]: 52 nM; concentration at 3 h [15]: 850 nM; fCmax (Mus musculus [16]): 0.024 µM; Ratio IC50 (Homo sapiens): > 1000
